According to ChEMBL document CHEMBL4393724, “Betulin-1,4-quinone hybrids: Synthesis, anticancer activity and molecular docking study with NQO1 enzyme” (Eur J Med Chem, 2019):
Active and inactive are the calls of the source. The calls are words filed in the database; no cut-off is given here.

Columns and labels:
[1] = target: NAD(P)H dehydrogenase [quinone] 1 (Homo sapiens) (UniProt P15559); assay: Inhibition of NQO1 in human C32 cells assessed as decrease in Bcl2 expression at 0.5 times of IC50 incubated for 24 hrs by RT-PCR; type: cell-based
Chain of NAD(P)H dehydrogenase [quinone] 1 (Homo sapiens) (P15559 whole entry): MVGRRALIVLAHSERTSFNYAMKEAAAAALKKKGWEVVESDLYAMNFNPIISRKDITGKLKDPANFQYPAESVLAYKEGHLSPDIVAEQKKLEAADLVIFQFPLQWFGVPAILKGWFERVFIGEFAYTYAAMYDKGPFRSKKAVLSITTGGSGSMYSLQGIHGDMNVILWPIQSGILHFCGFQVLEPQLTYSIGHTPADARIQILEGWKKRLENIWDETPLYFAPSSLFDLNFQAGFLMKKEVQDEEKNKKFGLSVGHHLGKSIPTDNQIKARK
How it was run: (§1)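 Cultured cells were exposed for 24 h to compound at half its IC50. Transcription of H3, TP53, CDKN1A, BAX and BCL-2 was quantified by real-time RT-qPCR with SYBR Green as mRNA copy numbers and compared with untreated control. The BAX/BCL-2 ratio was calculated from the mRNA copies.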

[2] = system: SNB-19; assay: Antiproliferative activity against human SNB19 cells assessed as reduction in cell viability incubated for 72 hrs by WST1 assay; type: functional, cell-based
[3] = system: MDA-MB-231; assay: Antiproliferative activity against human MDA-MB-231 cells assessed as reduction in cell viability incubated for 72 hrs by WST1 assay; type: functional, cell-based; details: Homo sapiens, MDA-MB-231, 72 h; read-out: IC50
[4] = target: NAD(P)H dehydrogenase [quinone] 1 (Homo sapiens) (UniProt P15559); assay: Inhibition of NQO1 in human C32 cells assessed as increase in CDKN1A expression at 0.5 times of IC50 incubated for 24 hrs by RT-PCR; type: cell-based; how it was run: as §1
[5] = system: A549; assay: Antiproliferative activity against human A549 cells assessed as reduction in cell viability incubated for 72 hrs by WST1 assay; type: functional, cell-based; details: Homo sapiens, A549, 72 h; read-out: IC50
How it was run: (§2)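 Cells held at 37 °C under 5% CO2 and seeded at 5 × 10^4 cells/well in DMEM with 10% FCS plus streptomycin and penicillin. Compounds were dissolved in DMSO and exposed for 72 h. WST-1 formazan was read at 450 nm. IC50 was derived from the mean ± SD of at least three independent experiments run in triplicate. Cisplatin served as reference.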

[6] = target: NAD(P)H dehydrogenase [quinone] 1 (Homo sapiens) (UniProt P15559); assay: Inhibition of NQO1 in human MCF7 cells assessed as effect on Bcl2 expression at 0.5 times of IC50 incubated for 24 hrs by RT-PCR; type: cell-based; how it was run: as §1
[7] = system: A549; assay: Induction of apoptosis in human A549 cells assessed as increase in BAX/Bcl2 expression at 0.5 times of IC50 incubated for 24 hrs by RT-PCR; type: functional, cell-based; how it was run: as §1
[8] = target: NAD(P)H dehydrogenase [quinone] 1 (Homo sapiens) (UniProt P15559); assay: Inhibition of NQO1 in human A549 cells assessed as decrease in of histone H3 expression at 0.5 times of IC50 incubated for 24 hrs by RT-PCR; type: cell-based; how it was run: as §1
[9] = target: NAD(P)H dehydrogenase [quinone] 1 (Homo sapiens) (UniProt P15559); assay: Inhibition of NQO1 in human A549 cells assessed as increase in BAX expression at 0.5 times of IC50 incubated for 24 hrs by RT-PCR; type: cell-based; how it was run: as §1
[10] = system: T47D; assay: Antiproliferative activity against human T47D cells assessed as reduction in cell viability incubated for 72 hrs by WST1 assay; type: functional, cell-based; details: Homo sapiens, T47D, 72 h; read-out: IC50
[11] = target: NAD(P)H dehydrogenase [quinone] 1 (Homo sapiens) (UniProt P15559); assay: Inhibition of NQO1 in human A549 cells assessed as increase in CDKN1A expression at 0.5 times of IC50 incubated for 24 hrs by RT-PCR; type: cell-based; how it was run: as §1
[12] = target: NAD(P)H dehydrogenase [quinone] 1 (Homo sapiens) (UniProt P15559); assay: Inhibition of NQO1 in human C32 cells assessed as increase in BAX expression at 0.5 times of IC50 incubated for 24 hrs by RT-PCR; type: cell-based; how it was run: as §1
[13] = system: C32; assay: Induction of apoptosis in human C32 cells assessed as increase in BAX/Bcl2 expression at 0.5 times of IC50 incubated for 24 hrs by RT-PCR relative to control; type: functional; how it was run: as §1
[14] = target: NAD(P)H dehydrogenase [quinone] 1 (Homo sapiens) (UniProt P15559); assay: Inhibition of NQO1 in human A549 cells assessed as decrease in Bcl2 expression at 0.5 times of IC50 incubated for 24 hrs by RT-PCR; type: cell-based; how it was run: as §1
[15] = target: NAD(P)H dehydrogenase [quinone] 1 (Homo sapiens) (UniProt P15559); assay: Inhibition of NQO1 in human MCF7 cells assessed as decrease in histone H3 expression at 0.5 times of IC50 incubated for 24 hrs by RT-PCR; type: cell-based; how it was run: as §1
[16] = target: NAD(P)H dehydrogenase [quinone] 1 (Homo sapiens) (UniProt P15559); assay: Inhibition of NQO1 in human MCF7 cells assessed as increase in BAX expression at 0.5 times of IC50 incubated for 24 hrs by RT-PCR; type: cell-based; how it was run: as §1
[17] = target: NAD(P)H dehydrogenase [quinone] 1 (Homo sapiens) (UniProt P15559); assay: Inhibition of NQO1 in human MCF7 cells assessed as increase in CDKN1A expression at 0.5 times of IC50 incubated for 24 hrs by RT-PCR; type: cell-based; how it was run: as §1
[18] = system: C32; assay: Antiproliferative activity against human C32 cells assessed as reduction in cell viability incubated for 72 hrs by WST1 assay; type: functional, cell-based; details: Homo sapiens, C32, 72 h; read-out: IC50; how it was run: as §2
[19] = target: NAD(P)H dehydrogenase [quinone] 1 (Homo sapiens) (UniProt P15559); assay: Inhibition of NQO1 in human MCF7 cells assessed as increase in TP53 expression at 0.5 times of IC50 incubated for 24 hrs by RT-PCR; type: cell-based; how it was run: as §1
[20] = target: NAD(P)H dehydrogenase [quinone] 1 (Homo sapiens) (UniProt P15559); assay: Inhibition of NQO1 in human A549 cells assessed as increase in TP53 expression at 0.5 times of IC50 incubated for 24 hrs by RT-PCR; type: cell-based; how it was run: as §1
[21] = system: COLO-829; assay: Antiproliferative activity against human COLO829 cells assessed as reduction in cell viability incubated for 72 hrs by WST1 assay; type: functional, cell-based; details: Homo sapiens, COLO-829, 72 h; read-out: IC50
[22] = target: NAD(P)H dehydrogenase [quinone] 1 (Homo sapiens) (UniProt P15559); assay: Inhibition of NQO1 in human C32 cells assessed as increase in TP53 expression at 0.5 times of IC50 incubated for 24 hrs by RT-PCR; type: cell-based; how it was run: as §1
[23] = target: NAD(P)H dehydrogenase [quinone] 1 (Homo sapiens) (UniProt P15559); assay: Inhibition of NQO1 in human C32 cells assessed as decrease in histone H3 expression at 0.5 times of IC50 incubated for 24 hrs by RT-PCR; type: cell-based; how it was run: as §1
[24] = system: MCF7; assay: Induction of apoptosis in human MCF7 cells assessed as increase in BAX/Bcl2 expression at 0.5 times of IC50 incubated for 24 hrs by RT-PCR; type: functional, cell-based; how it was run: as §1
[25] = system: MCF7; assay: Antiproliferative activity against human MCF7 cells assessed as reduction in cell viability incubated for 72 hrs by WST1 assay; type: functional, cell-based; details: Homo sapiens, MCF7, 72 h; read-out: IC50; how it was run: as §2
[26] = target: NAD(P)H dehydrogenase [quinone] 1 (Homo sapiens) (UniProt P15559); assay: Inhibition of NQO1 in human C32 cells assessed as effect on Bcl2 expression at 0.5 times of IC50 incubated for 24 hrs by RT-PCR; type: cell-based; how it was run: as §1
[27] = target: NAD(P)H dehydrogenase [quinone] 1 (Homo sapiens) (UniProt P15559); assay: Inhibition of NQO1 in human A549 cells assessed as effect on Bcl2 expression at 0.5 times of IC50 incubated for 24 hrs by RT-PCR; type: cell-based; how it was run: as §1

| SMILES | IC50 [3] [µM] | Activity [4] | IC50 [5] [µM] | Activity [6] | Activity [7] | Activity [8] | Activity [9] | IC50 [10] [µM] | Activity [11] | Activity [12] | Ratio [13] | Activity [15] | Activity [16] | Activity [17] | IC50 [18] [µM] | Activity [19] | Activity [20] | IC50 [21] [µM] | Activity [22] | Activity [23] | further results |
| --- | --- | --- | --- | --- | --- | --- | --- | --- | --- | --- | --- | --- | --- | --- | --- | --- | --- | --- | --- | --- | --- |
| C=C(C)[C@@H]1CC[C@]2(COC(C)=O)CC[C@]3(C)[C@H](CC[C@@H]4[C@@]5(C)CC[C@H](OC6=C(Cl)C(=O)c7ccc(C)nc7C6=O)C(C)(C)[C@@H]5CC[C@]43C)[C@@H]12 | 0.9 | Active | 0.59 | inactive | Active | Active | Active | 11.3 | Active | Active | 4 - 5 | Active | Active | Active | 6.52 | Active | Active | 4.68 | Active | Active | Activity [1]: Active; IC50 ([2]; snb-19): Not Active; Activity [14]: Active; Activity [24]: Active; IC50 [25]: 1.58 µM |
| C#CC(=O)OC[C@]12CC[C@@H](C(=C)C)[C@@H]1[C@H]1CC[C@@H]3[C@@]4(C)CC[C@H](OC5=C(Cl)C(=O)c6cccnc6C5=O)C(C)(C)[C@@H]4CC[C@@]3(C)[C@]1(C)CC2 | 2.43 | Active | 0.45 | inactive | Active | Active | Active | 99.4 | Active | Active | 4 - 5 | Active | Active | Active | 1.27 | Active | Active | 6.67 | Active | Active | IC50 ([2]; Homo sapiens, SNB-19, 72 h, read-out: IC50): 42 µM; Activity [26]: inactive; Activity [27]: inactive; Activity [24]: Active; IC50 [25]: 14.2 µM |
